# Results pooled from the literature.
# Each line is one published result; the experiments were not run side by side.
# Target: Serine/threonine-protein kinase 16 (STK16, Homo sapiens, UniProt O75716)
SMILES,read-out,technique,tested at,remaining binding [%]
Cc1cnn2ncc(-c3ccnc(N(C)C)n3)c2c1,binding,,1 µM,91
CCC(=O)N[C@@H]1CC[C@H](C(=O)N(C)c2ccc(-c3nc4ccccc4o3)cc2)C1,cell-free assay,competition with immobilised ligand,1 µM,100
COc1cc(Nc2nccc(-c3cnn4nc(OC)ccc34)n2)cc(C(F)(F)F)c1,binding,competition with immobilised ligand,1 µM,53
O=C(NCC1CCOCC1)c1n[nH]cc1NC(=O)c1c(F)cccc1F,binding,competition with immobilised ligand,1 µM,91
COc1cnc(Nc2cccc(S(N)(=O)=O)c2)nc1N1CCN(c2ccccc2)CC1,binding,competition with immobilised ligand,1 µM,57
c1cncc(-c2cccc(Nc3nccc(NC4CCCCC4)n3)c2)c1,binding,competition with immobilised ligand,10 µM,42
Nc1ncc2c(n1)-c1c([nH]c3ccc(C#CC4CC4)cc13)CCCC2,binding,competition with immobilised ligand,1 µM,100
CCN1CCN(Cc2ccc(C(=O)Nc3ccc(C)c(Oc4ccc5c(c4)CC(=O)N5)c3)cc2C(F)(F)F)CC1,binding,competition with immobilised ligand,1 µM,100
CNC(=O)Nc1ccc2c(c1)CC[C@@]21OC(=O)N(CC(=O)N(Cc2ccc(F)cc2)[C@@H](C)C(F)(F)F)C1=O,cell-free assay,competition with immobilised ligand,1 µM,84
O=C(c1ccc(Nc2ncc(Cl)c(-c3cc4ccccc4s3)n2)cc1)N1CCC(N2CCCC2)CC1,binding,competition with immobilised ligand,1 µM,5.6
CO[C@@H](C)c1c(Nc2ccc([C@H](N(C)C(=O)C3CCS(=O)(=O)CC3)C(F)(F)F)cc2)cnc2cc(Cl)nn12,cell-free assay,competition with immobilised ligand,1 µM,75
O=C(NCCCN1CCOCC1)c1ccc(Nc2ncc(Cl)c(-c3ccc(Cl)s3)n2)cc1,binding,competition with immobilised ligand,1 µM,1.1
CCCOc1ccc([C@H]2[C@H](C(=O)O)[C@@H](c3ccc4c(c3)OCO4)CN2CC(=O)Nc2c(CC)cccc2CC)cc1,cell-free assay,competition with immobilised ligand,1 µM,72
N[C@H]1CCN(c2nccc(-c3cnn4ncccc34)n2)C1,binding,,1 µM,91
O=C(c1ccc(Nc2ncc(Cl)c(-c3ccc(Cl)s3)n2)cc1)N1CCC(N2CCCC2)CC1,binding,competition with immobilised ligand,1 µM,0.05
CC1CCCN1c1nccc(-c2cnn3ncccc23)n1 (stereo not drawn),binding,,1 µM,86
COc1cccc(CNC(=O)c2nc3scc(COCc4ccc(C(=O)O)cc4)c3c(=O)[nH]2)c1,cell-free assay,competition with immobilised ligand,1 µM,87.2
CN(C)c1nccc(-c2cnn3ncccc23)n1,binding,,1 µM,87
COc1ccc2cc(OCC3(C(=O)O)CN(C(=O)c4ccc(F)cc4)C3)ccc2c1,cell-free assay,competition with immobilised ligand,1 µM,88
COc1ccnn2ncc(-c3ccnc(N(C)C)n3)c12,binding,,1 µM,85
C[C@@H](c1ccc(-n2cnc3c(N)ncnc32)cc1)N1CCc2nn(C)c(Cc3ccccc3)c2C1=O,binding,competition with immobilised ligand,0.1 µM,85
